Experimental data taken from PubChem BioAssay AID652163 (Broad Institute, 2013).
Values joined by “and” are separate entries in the source; they are usually repeats but may differ in a detail not shown here. Equal entries are not always repeated. About 500 (0.14%) of roughly 360,000 compounds were called active.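 Rule for the calls: active = mean inhibition of at least 70% across replicates, with every replicate also reaching that level; inconclusive = mean inhibition reaches 70% but some replicates fall short; inactive = mean inhibition below 70%.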 The sample as a whole holds a higher share of actives than the screen did. Some structures have more than one record in an assay (separate samples or runs), and their calls can disagree.

These compounds were tested against Protein S100-A4 (Homo sapiens) (UniProt P26447) (assay: human S100A4 protein-peptide interaction blockers – biochemical, fluorescence polarization, TAMRA-MyoIIA peptide, primary screen (AID 652163)). Details: at 10.7 µM, stronger effect = higher value.
Chain of Protein S100-A4 (Homo sapiens) (P26447 whole entry, looked up): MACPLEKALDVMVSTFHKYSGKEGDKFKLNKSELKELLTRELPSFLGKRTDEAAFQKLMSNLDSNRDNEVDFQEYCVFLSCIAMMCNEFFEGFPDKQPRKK
Outline: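 System – human S100A4 monomer protein, biochemical binding assay · Buffer or medium – Calcium-containing HEPES buffer, pH 7.2 · Timing – 5 min between mix addition and reading · Also added – TAMRA-labelled myosin IIA heavy-chain peptide probe, 5 nM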

Compound | inhibition
C[C@H]1CN([C@@H](C)CO)C(=O)CCCn2cc(nn2)CO[C@@H]1CN(C)S(=O)(=O)c1cccs1 | 1.44% (inactive) and -0.084% (inactive)
CO[C@@H]1CN(C)C(=O)c2cc(NC(=O)c3ccccc3)ccc2OC[C@H](C)N(C(=O)CN(C)C)C[C@H]1C | -0.975% (inactive)
CCCC(=O)Nc1ccc2c(c1)C(=O)N(C)C[C@H](OC)[C@@H](C)CN(C(C)=O)[C@H](C)CO2 | 3.22% (inactive)
CCC(=O)N1CCCCN2[C@H](C1)[C@@H](c1ccc(/C=C/c3ccccc3)cc1)[C@@H]2CO | 3.9% (inactive)
O=C(Nc1ccccc1F)N[C@H]1CC[C@@H](CCNS(=O)(=O)c2ccc(F)cc2)O[C@@H]1CO | -5.07% (inactive)
Cc1cccc(S(=O)(=O)N2C[C@@H]3[C@H](c4ccccc42)[C@H](CO)N3CC2CCOCC2)c1 | 86.4% (active)
COc1ccccc1S(=O)(=O)N[C@@H]1C=C[C@H](CC(=O)N2CCN(C)CC2)O[C@@H]1CO | 59.7% (inactive)
CN(C)C(=O)[C@@H]1[C@@H](CO)[C@@H]2Cn3c(ccc(C4=CCCC4)c3=O)[C@H]1N2Cc1ccccn1 | 6.14% (inactive)
CC(=O)N(C)C[C@@H]1Oc2cc(-c3cccc(F)c3)ccc2S(=O)(=O)N([C@H](C)CO)C[C@H]1C | -20.8% (inactive)
COc1ccc(NC(=O)N(C)C[C@@H]2OCCCC[C@@H](C)Oc3ccc(NC(=O)C4CCCCC4)cc3C(=O)N([C@@H](C)CO)C[C@@H]2C)cc1 | 2.51% (inactive)
COc1cccc(-c2ccc3n(c2=O)C[C@H]2[C@H](CO)[C@@H](C(=O)NC4CCCC4)[C@@H]3N2C)c1 | 6.59% (inactive)
COc1cccc(S(=O)(=O)N[C@@H]2C=C[C@H](CC(=O)NC3CCC3)O[C@@H]2CO)c1 | 11.1% (inactive)
CCS(=O)(=O)N1[C@H](CO)[C@@H](c2ccccc2)C12CN(C(=O)C1CCC1)C2 | -10% (inactive)
C[C@H](O)C#Cc1ccc2c(c1)O[C@H](CN(C)Cc1ccccn1)[C@H](C)CN([C@H](C)CO)S2(=O)=O | -12.6% (inactive)
O=C(C[C@@H]1CC[C@@H]2[C@H](COC[C@@H](O)CN2S(=O)(=O)c2ccccc2)O1)NCC1CCCCC1 | -4.89% (inactive)
C[C@H](CO)N1C[C@H](C)[C@H](CN(C)S(=O)(=O)c2cccs2)OCCCC[C@H](C)Oc2ccc(NC(=O)CCCN(C)C)cc2C1=O | 1.4% (inactive)
CC(=O)N1Cc2cc(C(=O)NCc3cc(F)cc(F)c3)nc(-c3cccc(C4=CCCC4)c3)c2[C@@H]1CCO | -14.1% (inactive)
O=C(c1cnccn1)N1CC(=O)N2[C@H](C1)[C@@H](c1ccc(C#CC3CCCC3)cc1)[C@@H]2CO | -1.65% (inactive)
CC(C)CC#Cc1ccc([C@@H]2[C@@H](CO)N3C(=O)CN(C(=O)Nc4ccc(F)cc4)C[C@H]23)cc1 | -1.01% (inactive)
C[C@@H]1CN([C@H](C)CO)C(=O)c2cccc(NC(=O)C3CCCCC3)c2O[C@@H]1CN(C)C(=O)NC1CCCCC1 | 1.54% (inactive)
COc1cccc(C(=O)Nc2ccc3c(c2)C(=O)N(C)[C@H]2CC[C@@H](CC(=O)N[C@H](C)c4ccccc4)O[C@H]2CO3)c1 | -0.71% (inactive)

Compound | inhibition
COc1ccc(CN(C)C[C@@H]2OCCCC[C@H](C)Oc3ccc(NS(=O)(=O)c4ccc(F)cc4)cc3C(=O)N([C@@H](C)CO)C[C@@H]2C)cc1 | -2.85% (inactive)
CC(C)(O)C#Cc1ccc([C@H]2[C@H]3CN(C(=O)c4ccncc4)CCCCN3[C@H]2CO)cc1 | -11.2% (inactive)
COCC#Cc1cnc2c(c1)C(=O)N([C@H](C)CO)C[C@@H](C)[C@@H](CN(C)C(=O)Nc1cccc(F)c1)O2 | -1.97% (inactive)
O=C(Cc1ccccc1)N1C[C@H]2[C@@H](c3ccccc31)[C@H](CO)N2C(=O)c1ccc(F)cc1 | 7.78% (inactive)
CCCNC(=O)N1CC(=O)N2[C@@H](CO)[C@H](c3ccc(-c4ccc(C)cc4)cc3)[C@@H]2C1 | 14% (inactive)
O=C(N[C@H]1CC[C@@H](CCNS(=O)(=O)Cc2ccccc2)O[C@H]1CO)c1ccccc1F | 106% (active)
CO[C@H]1CN(C)C(=O)c2ccc(NS(C)(=O)=O)cc2OC[C@H](C)N(C(=O)C2CCC2)C[C@H]1C | 3.67% (inactive)
COc1ccccc1-c1cnc2c(c1)C(=O)N([C@@H](C)CO)C[C@H](C)[C@H](CN(C)CC1CCOCC1)O2 | -4.73% (inactive)
C[C@@H]1CN([C@@H](C)CO)C(=O)Cc2cc(NC(=O)Cc3ccccc3)ccc2O[C@@H]1CN(C)C(=O)Nc1ccc2c(c1)OCO2 | -20.2% (inactive)
C[C@@H]1CN([C@H](C)CO)C(=O)CCCn2cc(nn2)CO[C@H]1CN(C)S(C)(=O)=O | -42.7% (inactive) and 116% (active) and -0.12% (inactive)
CCC(=O)N1CC2(CN(Cc3ccc(Cl)cc3)C2)c2c([nH]c3cc(OC)ccc23)[C@@H]1CO | -4.36% (inactive)
CO[C@H]1CN(C)C(=O)c2cc(NC(=O)C3CCC3)ccc2OC[C@H](C)N(C)C[C@H]1C | 6.42% (inactive)
C[C@H]1CCCCO[C@@H](CN(C)C(=O)C2CCCCC2)[C@@H](C)CN([C@@H](C)CO)C(=O)c2cc(NS(=O)(=O)c3cccs3)ccc2O1 | -3.65% (inactive)
CO[C@H]1CN(C)C(=O)c2ccc(NC(C)=O)cc2OC[C@H](C)N(C(=O)c2ccccc2)C[C@H]1C | -4.17% (inactive)
CCCC#Cc1ccc([C@H]2[C@@H](CO)N3C(=O)CN(C(=O)c4ccncc4)C[C@@H]23)cc1 | -18.5% (inactive)
C[C@H]1CN([C@@H](C)CO)C(=O)Cc2cc(NS(=O)(=O)c3cn(C)cn3)ccc2O[C@@H]1CN(C)C(=O)Nc1ccc2c(c1)OCO2 | 1.37% (inactive)
O=C(Nc1ccc(F)cc1)N1C[C@H]2[C@@H](c3ccccc31)[C@@H](CO)N2Cc1cocn1 | -2.03% (inactive)
CCCNC(=O)N1[C@@H]2CN(C)c3ccccc3[C@@H]2[C@@H]1CO | 7.1% (inactive)
COc1ccc(NC(=O)N[C@H]2CC[C@@H](CCNS(=O)(=O)c3cccc(Cl)c3)O[C@H]2CO)cc1 | 18.1% (inactive)
COc1cccc2c1C(=O)c1c(O)c3c(c(O)c1C2=O)CC(O)(C(C)=NNC(=O)c1ccc(Cl)c(Cl)c1)CC3OC1CC(N)C(O)C(C)O1 (stereo not drawn) | 189% (active)
N#C[C@@H]1[C@@H](c2ccc(-c3ccccc3)cc2)[C@@H](CO)N1C(=O)Cc1ccccc1 | 9.02% (inactive)

Compound | inhibition
CCOc1ccc(N(CC(=O)NCCOc2ccccc2OC)S(=O)(=O)c2ccccc2)cc1 | 116% (active)
Nc1ncnc2c1ncn2C1OC(CO)CC1O (stereo not drawn) | 0.763% (inactive)
COc1ccc(CN(C)C[C@H]2Oc3c(NC(=O)Nc4ccccc4)cccc3C(=O)N([C@@H](C)CO)C[C@@H]2C)cc1 | 91.2% (active)
COCC#Cc1ccc2c(c1)O[C@H](CN(C)CC1CC1)[C@H](C)CN([C@H](C)CO)S2(=O)=O | 4.13% (inactive)
CC(C)C#Cc1ccc2c(c1)O[C@@H](CN(C)C(=O)Nc1ccccc1)[C@H](C)CN([C@H](C)CO)S2(=O)=O | 15.5% (inactive)
CO[C@H]1CN(C)C(=O)c2ccc(NC(=O)c3nc4ccccc4s3)cc2OC[C@H](C)N(Cc2cccnc2)C[C@@H]1C | -1.61% (inactive)
COCC(=O)N1[C@H](CO)[C@H](c2ccccc2)C12CN(C(=O)NC1CCCCC1)C2 | 14.7% (inactive)
C[C@@H]1CN([C@@H](C)CO)C(=O)c2c(c3ccccc3n2C)-c2ccccc2CO[C@@H]1CN(C)Cc1ccc2c(c1)OCCN2C | 1.33% (inactive)
C[C@H](CO)N1C[C@H](C)[C@@H](CN(C)Cc2ccncc2)Oc2cc(Br)ccc2S1(=O)=O | -8.65% (inactive)
C[C@@H]1CN([C@H](C)CO)C(=O)c2cccc(NC(=O)c3ccncc3)c2O[C@@H]1CN(C)C | 111% (active)
C[C@@H](NC(=O)C[C@H]1C[C@@H]2c3cc(NC(=O)C4CCC4)ccc3O[C@@H]2[C@@H](CO)O1)c1ccccc1 | 8.72% (inactive)
CNC[C@@H]1Oc2ncc(-c3ccc(F)cc3)cc2C(=O)N([C@H](C)CO)C[C@@H]1C | 6.49% (inactive)
CCC(=O)Nc1ccc2c(c1)C(=O)N(C)C[C@H](OC)[C@@H](C)CN(C(=O)c1cnccn1)[C@@H](C)CO2 | 10.3% (inactive)
CO[C@@H]1CN(C)C(=O)c2cc(NC(=O)C3CCC3)ccc2OC[C@H](C)N(C(=O)CN(C)C)C[C@@H]1C | 1.09% (inactive)
O=C(O)CSc1c2c(nc3cc(C(=O)Nc4cccc(C(F)(F)F)c4)ccc13)CCCC2 | 71.4% (active)
COc1ccccc1NC(=O)N[C@H]1CC[C@H](CCNS(=O)(=O)c2ccc(Cl)cc2)O[C@H]1CO | 107% (active)
CN1CCN(C(=O)C[C@@H]2CC[C@@H]3[C@@H](COc4ccc(NC(=O)c5ccc(F)c(F)c5)cc4C(=O)N3C)O2)CC1 | -20.1% (inactive)
O=C(N[C@@H]1CC[C@@H](CCNS(=O)(=O)Cc2ccccc2)O[C@@H]1CO)c1ccccc1F | 3.62% (inactive)
Cc1cccc(S(=O)(=O)N2C[C@H]3[C@@H](c4ccccc42)[C@H](CO)N3Cc2ccc3c(c2)OCO3)c1 | 7.88% (inactive)
C[C@H]1CCCCO[C@H](CN(C)S(C)(=O)=O)[C@@H](C)CN([C@@H](C)CO)C(=O)c2cc(NC(=O)C3CCCCC3)ccc2O1 | 3.69% (inactive)
C[C@@H]1CN([C@H](C)CO)C(=O)c2cc(NC(=O)Nc3ccc(F)cc3)ccc2O[C@@H](C)CCCCO[C@H]1CN(C)Cc1ccc(Cl)c(Cl)c1 | 4.63% (inactive)
